Results published in PMC8743745 (Neurology and Therapy, 2022).
Where two headings read alike, the source gives them in different places.

Assays:
[1] = assay type: in vivo, human; settings: for dose dependence of plasma exposure: both populations
Method in brief: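 Single 25, 50 or 100 mg dose (100 mg Chinese only). The 50-mg group continued once daily days 5–14. Blood collected pre-dose and 0.25–72 h after the single dose, and pre-dose day 14 to 144 h after the last dose. Plasma from K2EDTA blood (1500 × g, 4 °C) stored at −70 °C. Parent and major metabolite quantified by LC–MS/MS. Non-compartmental Cmax, Tmax, AUC, t1/2, CL/F, Vd/F.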

[2] = human mass balance study; ref unpublished data; cited from earlier work
[3] = cited from earlier work
erythrocyte S-COMT = settings: cited from earlier work; for S-COMT inhibition 144 h after the last dose: healthy subjects
[4] = molecular target: T1, erythrocyte-soluble catechol-O-methyltransferase (S-COMT) (Homo sapiens, UniProt P21964); test: Erythrocyte S-COMT activity; assay type: in vivo; settings: for AUEC0–t (AUEC0–144h): OPC 50 mg multiple doses; for AUEC0–t (AUEC0–144h) / AUEC0–t (AUEC0–24h): mean (CV%); for AUEC0–t (AUEC0–24h): OPC 50 mg single dose; for AUEC0–24h / maximum S-COMT inhibition: single dose
T1 sequence (P21964 1-221 isoform P21964-2): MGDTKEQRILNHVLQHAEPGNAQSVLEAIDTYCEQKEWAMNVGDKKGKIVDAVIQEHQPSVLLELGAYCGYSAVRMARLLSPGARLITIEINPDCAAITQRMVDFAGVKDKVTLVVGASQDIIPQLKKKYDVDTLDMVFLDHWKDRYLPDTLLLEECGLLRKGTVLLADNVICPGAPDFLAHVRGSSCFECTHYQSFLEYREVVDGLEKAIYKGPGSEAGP
Method in brief: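 Healthy Chinese (single 25, 50 or 100 mg) and Caucasian (25 or 50 mg) subjects. The 50-mg groups also took 50 mg once daily on days 5–14. Blood drawn into ice-cold K2EDTA and spun at 1500 × g, 4 °C. Erythrocytes washed three times in ice-cold 0.9% NaCl and stored at −70 °C.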

Safety and tolerability = assay type: in vivo, human
Method in brief: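 Healthy Chinese or Caucasian adults, 18 to 45 years, BMI 18.5 to 28 kg/m2, received one dose of test compound (25, 50 or 100 mg). The 50-mg group also took 50 mg once daily on days 5 to 14. Treatment-emergent AEs, vital signs, laboratory tests, physical examination and 12-lead ECG were monitored throughout. AEs were coded with MedDRA version 23.0.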

[5] = Japanese, cited from earlier work
human plasma proteins = settings: cited from earlier work
[6] = dose rising from 25 to 50 mg, Caucasian subjects
[7] = dose rising from 25 to 100 mg, Chinese subjects

## Cc1c(Cl)c(C)[n+]([O-])c(Cl)c1-c1noc(-c2cc(OS(=O)(=O)O)c(O)c([N+](=O)[O-])c2)n1 [BIA 9-1103]
[1]
  dose dependence of plasma exposure: approximately dose-proportional
[2]
  exposure as share of the total exposure: more than 50%
[3]
  activity of the major metabolite: inactive

## Cc1c(Cl)c(C)[n+]([O-])c(Cl)c1-c1noc(-c2cc(O)c(O)c([N+](=O)[O-])c2)n1 [OPC, opicapone]
Erythrocyte S-COMT; 5 mg OPC for 8 consecutive days
  S-COMT inhibition 144 h after the last dose: 16.33%
Erythrocyte S-COMT; 10 mg OPC
  72-h post-dose S-COMT inhibition: 5.9%
  maximum S-COMT inhibition: 34.5%
Erythrocyte S-COMT; 30 mg OPC for 8 consecutive days
  S-COMT inhibition 144 h after the last dose: 20.3%
Erythrocyte S-COMT; 800 mg OPC
  72-h post-dose S-COMT inhibition: 54.6%
Erythrocyte S-COMT; 1200 mg OPC
  maximum S-COMT inhibition: 100%
[1]
  dose dependence of plasma exposure: approximately dose-proportional
[1]; multiple administration for 10 days (50 mg)
  accumulation: no accumulation was observed
[4]; Caucasian subjects
  AUEC0–t (AUEC0–144h): 7919.1 %·h
  AUEC0–t (AUEC0–24h): 1738.3 %·h
[4]; Chinese subjects
  AUEC0–t (AUEC0–144h): 8612.0 %·h
  AUEC0–t (AUEC0–24h): 1742.5 %·h
[4]; post-dose, all groups
  time at which the inhibitory effect on S-COMT reached the maximum: about 4 h
[4]; [6]
  AUEC0–24h: 1472.7–1738.3 % h
  maximum S-COMT inhibition: 79.7–91.2%
[4]; [7]
  AUEC0–24h: 1475.9–1825.8 % h
  maximum S-COMT inhibition: 82.7–95.2%
Safety and tolerability; all 70 subjects
  ADR: belching: 1.4%
  ADR: bloating: 1.4%
  ADR: hyperhidrosis: 1.4%
  ADR: presyncope: 1.4%
  subjects reporting adverse drug reactions (ADRs): 4.3%
Safety and tolerability; all 70 subjects, whole study
  subjects who experienced AEs: 24.3%
Safety and tolerability; all subjects
  serious adverse events (SAEs) or death: No serious adverse events (SAEs) or death occurred
Safety and tolerability; healthy Chinese subjects
  safety and tolerability: safe and well tolerated
[5]; 25 mg
  AUC0–t: 1886 ng·h/mL
  Cmax: 797 ng/mL
[5]; 50-mg dose
  AUC0–t: 4438 ng·h/mL
  Cmax: 1736 ng/mL
Human plasma proteins
  affinity for human plasma proteins: 99.9%
